Source: ChEMBL document CHEMBL3045252, “Stereoselective syntheses of all stereoisomers of lariciresinol and their plant growth inhibitory activities” (J Agric Food Chem, 2011)

Assays:
Lolium multiflorum [1] = experiment: Toxicity in italian ryegrass Lolium multiflorum (Italian ryegrass) assessed as adverse effect up to 10^-7 M; type: organism-based; details: in vivo
Lactuca sativa [2] = experiment: Plant growth regulatory activity in lettuce Lactuca sativa (lettuce) assessed as inhibition of shoot length at 1 mM at 20 degC measured after 3 days; type: functional; details: 72 h, read-out: GI
Method in brief: (§1)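 Paper was treated with acetone solution and dried, then 3 mL water added to a final 1 × 10^-3 M. Sealed dishes kept dark at 20 °C. Root and shoot lengths expressed as growth relative to the negative control. Mean ± SEM. One-way ANOVA with Tukey post-test.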

Lactuca sativa [3] = experiment: Plant growth regulatory activity in lettuce Lactuca sativa (lettuce) assessed as inhibition of root growth at 1 mM at 20 degC measured after 3 days; type: functional; details: 72 h, read-out: GI; method in brief: as §1
Lolium multiflorum [4] = experiment: Inhibition of seed germination in Lolium multiflorum (Italian ryegrass) seed assessed as seed germination rate (reference value: 90.3 +/- 1.40%); type: functional
Lolium multiflorum [5] = experiment: Inhibition of germination in Lolium multiflorum (Italian ryegrass) seed assessed as growth rate of germinated grass root; type: functional
Lolium multiflorum [6] = experiment: Plant growth regulatory activity in Lolium multiflorum (Italian ryegrass) assessed as inhibition of shoot length at 1 mM at 20 degC measured after 5 days; type: functional; details: 120 h, read-out: GI
Method in brief: (§2)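 Paper was pre-wetted with 500 μL acetone solution (6.0 × 10^-3 to 6.0 × 10^-8 M) and dried, then 3 mL water added to a final 1.0 × 10^-3 to 1.0 × 10^-8 M. Sealed dishes kept dark at 20 °C. Root and shoot lengths read against a negative control. Mean ± SEM; three experiments below 10^-3 M. One-way ANOVA with Tukey post-test.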

Lolium multiflorum [7] = experiment: Plant growth regulatory activity in Lolium multiflorum (Italian ryegrass) assessed as inhibition of root growth at 1x10'-3 M at 20 degC measured after 5 days; type: functional; details: 120 h, read-out: GI; method in brief: as §2
Lolium multiflorum [8] = experiment: Plant growth regulatory activity in Lolium multiflorum (Italian ryegrass ) assessed as inhibition of shoot length at 1x10'-3 M at 20 degC measured after 5 days; type: functional; details: 120 h, read-out: GI; method in brief: as §2
Lolium multiflorum [9] = experiment: Plant growth regulatory activity in Lolium multiflorum (Italian ryegrass) assessed as stimulation of root growth up to 10'--4 to 10^-7 M at 20 degC measured after 5 days; type: functional; method in brief: as §2

| SMILES | Activity (Lolium multiflorum [1]) | inhibition of growth at 1000 µM (Lactuca sativa [2]) [%] | inhibition of growth at 1000 µM (Lactuca sativa [3]) [%] | inhibition (INH) (Lolium multiflorum [4]) [%] | inhibition (INH) (Lolium multiflorum [5]) [%] | inhibition of growth at 1000 µM (Lolium multiflorum [6]) [%] | inhibition of growth at 1000 µM (Lolium multiflorum [7]) [%] | inhibition of growth at 1000 µM (Lolium multiflorum [8]) [%] | Activity (Lolium multiflorum [9]) [%] |
| --- | --- | --- | --- | --- | --- | --- | --- | --- | --- |
| COc1cc(C[C@H]2CO[C@@H](c3ccc(O)c(OC)c3)[C@@H]2CO)ccc1O | Non-toxic | -1.6 | -20.7 |  |  |  |  |  |  |
| COc1cc(C[C@@H]2CO[C@@H](c3ccc(O)c(OC)c3)[C@@H]2CO)ccc1O [(-)-Lariciresinol] |  | -13.3 | -8.2 | 80 | -57.2 | -17.1 | -44.3 |  |  |
| COc1cc(C[C@H]2CO[C@@H](c3ccc(O)c(OC)c3)[C@H]2CO)ccc1O |  | -1.6 | -20.7 |  |  |  | -30 | < 23 |  |
| COc1cc(C[C@H]2CO[C@H](c3ccc(O)c(OC)c3)[C@H]2CO)ccc1O [LARICIRESINOL] |  | -22 | -14.4 | 72.5 | -40.7 |  | -29.3 |  |  |
| COc1cc(C[C@H]2CO[C@H](c3ccc(O)c(OC)c3)[C@@H]2CO)ccc1O |  | -1.6 | -20.7 | 72.5 | -35.4 |  | -48.2 |  | 20 |
| COc1cc(C[C@@H]2CO[C@H](c3ccc(O)c(OC)c3)[C@H]2CO)ccc1O | Non-toxic | -1.6 | -20.7 |  |  |  |  |  |  |
| COc1cc(C[C@@H]2CO[C@H](c3ccc(O)c(OC)c3)[C@@H]2CO)ccc1O |  | -1.6 | -20.7 |  |  |  | -30 | < 23 |  |
| COc1cc(C[C@@H]2CO[C@@H](c3ccc(O)c(OC)c3)[C@H]2CO)ccc1O |  | -32.3 |  |  |  |  |  |  |  |
